# Reference: the M2OR odorant receptor database
# Key:
# Settings in all cases: stereoisomer not certain
# [1] = target: T1, UniProt L7MU75
# T1 sequence (whole entry): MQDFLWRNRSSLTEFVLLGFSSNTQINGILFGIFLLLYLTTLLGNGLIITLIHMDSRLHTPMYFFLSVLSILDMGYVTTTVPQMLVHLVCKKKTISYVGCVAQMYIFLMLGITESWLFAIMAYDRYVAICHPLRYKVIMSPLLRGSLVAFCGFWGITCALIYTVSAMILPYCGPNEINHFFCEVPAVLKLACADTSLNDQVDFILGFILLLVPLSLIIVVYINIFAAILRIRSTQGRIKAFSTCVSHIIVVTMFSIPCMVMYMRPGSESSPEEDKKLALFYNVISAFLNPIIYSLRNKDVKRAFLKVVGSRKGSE
# How it was run: (§1)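 Transient luciferase assays in mammalian cell lines were common, though methods varied by source. The values come from published papers and their supplementary material, with extra details from the original authors when needed. Responsive refers to a measured signal the original authors judged statistically different from baseline, and non-responsive (inactive) to the remainder.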
# [2] = target: T2, UniProt L7N210
# T2 sequence (whole entry): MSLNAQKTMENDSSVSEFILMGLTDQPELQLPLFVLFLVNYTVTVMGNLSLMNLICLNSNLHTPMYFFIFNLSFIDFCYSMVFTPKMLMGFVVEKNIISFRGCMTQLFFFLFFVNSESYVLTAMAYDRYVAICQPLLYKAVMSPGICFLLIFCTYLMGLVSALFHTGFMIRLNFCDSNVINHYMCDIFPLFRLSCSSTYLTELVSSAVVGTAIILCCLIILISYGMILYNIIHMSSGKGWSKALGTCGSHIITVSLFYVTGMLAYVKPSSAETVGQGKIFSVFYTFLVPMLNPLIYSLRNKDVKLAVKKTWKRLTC
# How it was run: as §1
# [3] = target: T3, UniProt Q3KPB0
# T3 sequence (whole entry): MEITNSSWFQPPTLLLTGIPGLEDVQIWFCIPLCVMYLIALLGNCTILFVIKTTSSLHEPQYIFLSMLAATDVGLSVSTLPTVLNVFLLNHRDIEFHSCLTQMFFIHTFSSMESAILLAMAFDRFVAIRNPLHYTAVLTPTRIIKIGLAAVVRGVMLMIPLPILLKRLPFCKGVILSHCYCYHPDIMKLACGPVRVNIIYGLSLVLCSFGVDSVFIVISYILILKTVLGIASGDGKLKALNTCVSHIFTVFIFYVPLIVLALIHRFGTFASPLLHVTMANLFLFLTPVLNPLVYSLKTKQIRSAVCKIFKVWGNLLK
# How it was run: as §1
# [4] = target: T4, UniProt Q3U0P3
# T4 sequence (whole entry): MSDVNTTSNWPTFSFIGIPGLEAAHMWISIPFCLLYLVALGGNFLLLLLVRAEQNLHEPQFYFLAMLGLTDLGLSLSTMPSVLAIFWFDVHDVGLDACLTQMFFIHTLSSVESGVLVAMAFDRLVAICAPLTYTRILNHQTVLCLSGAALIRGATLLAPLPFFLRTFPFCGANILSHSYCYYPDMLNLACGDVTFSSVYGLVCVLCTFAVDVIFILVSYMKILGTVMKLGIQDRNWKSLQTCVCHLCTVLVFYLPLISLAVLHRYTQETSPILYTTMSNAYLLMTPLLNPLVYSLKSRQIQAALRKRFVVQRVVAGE
# How it was run: as §1
# [5] = target: T5, UniProt Q7TQU8
# T5 sequence (whole entry): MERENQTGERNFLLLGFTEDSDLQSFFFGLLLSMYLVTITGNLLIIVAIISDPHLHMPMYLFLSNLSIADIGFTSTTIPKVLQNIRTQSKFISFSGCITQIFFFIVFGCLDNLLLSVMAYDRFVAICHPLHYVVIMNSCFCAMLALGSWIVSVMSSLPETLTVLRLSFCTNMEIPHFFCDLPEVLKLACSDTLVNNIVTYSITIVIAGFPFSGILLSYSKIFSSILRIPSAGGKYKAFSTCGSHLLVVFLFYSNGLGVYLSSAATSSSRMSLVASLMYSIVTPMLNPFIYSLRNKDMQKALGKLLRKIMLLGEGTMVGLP
# How it was run: as §1
# [6] = target: T6, UniProt Q7TQV4
# T6 sequence (whole entry): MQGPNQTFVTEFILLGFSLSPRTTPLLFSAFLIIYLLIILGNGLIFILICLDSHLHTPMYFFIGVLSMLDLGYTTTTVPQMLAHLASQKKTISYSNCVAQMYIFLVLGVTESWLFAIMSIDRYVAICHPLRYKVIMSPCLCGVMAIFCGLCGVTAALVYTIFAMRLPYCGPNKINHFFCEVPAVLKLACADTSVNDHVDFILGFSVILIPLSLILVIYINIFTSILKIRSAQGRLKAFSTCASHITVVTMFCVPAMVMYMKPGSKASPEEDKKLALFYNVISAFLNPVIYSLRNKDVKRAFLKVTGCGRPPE
# How it was run: as §1
# [7] = target: T7, UniProt L7N0P5
# T7 sequence (whole entry): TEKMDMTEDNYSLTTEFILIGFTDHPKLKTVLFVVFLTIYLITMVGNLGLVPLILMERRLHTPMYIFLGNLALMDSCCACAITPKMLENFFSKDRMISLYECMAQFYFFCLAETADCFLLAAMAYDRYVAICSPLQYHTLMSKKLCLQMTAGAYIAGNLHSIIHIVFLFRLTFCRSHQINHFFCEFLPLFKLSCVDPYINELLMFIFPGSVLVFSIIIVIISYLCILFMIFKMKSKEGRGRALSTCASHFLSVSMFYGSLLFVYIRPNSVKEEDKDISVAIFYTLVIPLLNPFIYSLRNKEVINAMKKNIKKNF
# How it was run: as §1
# [8] = target: UniProt Q7TQR7
# UniProt Q7TQR7, sequence (Q7TQR7 as listed by the source): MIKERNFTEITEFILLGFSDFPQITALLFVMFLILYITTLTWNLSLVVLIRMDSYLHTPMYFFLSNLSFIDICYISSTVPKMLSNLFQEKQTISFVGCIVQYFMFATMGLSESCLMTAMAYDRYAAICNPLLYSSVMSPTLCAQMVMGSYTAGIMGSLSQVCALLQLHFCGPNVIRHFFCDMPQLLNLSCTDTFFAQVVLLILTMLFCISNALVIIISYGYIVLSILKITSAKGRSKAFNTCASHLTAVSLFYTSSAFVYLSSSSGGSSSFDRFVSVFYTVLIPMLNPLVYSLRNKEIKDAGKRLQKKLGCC
# How it was run: as §1
# [9] = target: UniProt Q7TQR9
# UniProt Q7TQR9, sequence (Q7TQR9 as listed by the source): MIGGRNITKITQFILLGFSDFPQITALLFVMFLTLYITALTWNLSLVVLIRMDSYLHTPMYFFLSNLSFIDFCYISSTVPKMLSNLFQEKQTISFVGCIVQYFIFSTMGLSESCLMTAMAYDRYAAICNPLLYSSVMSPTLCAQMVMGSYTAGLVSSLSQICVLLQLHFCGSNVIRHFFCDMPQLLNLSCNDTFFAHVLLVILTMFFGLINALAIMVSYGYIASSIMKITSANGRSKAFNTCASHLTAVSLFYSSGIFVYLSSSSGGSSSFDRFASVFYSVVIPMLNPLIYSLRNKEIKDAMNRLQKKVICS
# How it was run: as §1
# 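Further: active if original authors judged signal statistically different from baseline.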
compound,measurement,setting,value
CC(C)=CCCC(C)CCO (stereo unspecified),odorant receptor agonist call,[1],inactive
same,odorant receptor agonist call,[2],inactive
same,odorant receptor agonist call,[3],inactive
same,odorant receptor agonist call,[4],inactive
same,odorant receptor agonist call,[5],inactive
same,odorant receptor agonist call,[6],inactive
CCCCCC=O,odorant receptor agonist call,[1],inactive
same,odorant receptor agonist call,[2],inactive
same,odorant receptor agonist call,[3],inactive
same,odorant receptor agonist call,[4],inactive
same,odorant receptor agonist call,[5],inactive
same,odorant receptor agonist call,[6],inactive
CCCCCCCCCO,odorant receptor agonist call,[1],inactive
same,odorant receptor agonist call,[2],inactive
same,odorant receptor agonist call,[3],inactive
same,odorant receptor agonist call,[4],inactive
same,odorant receptor agonist call,[5],inactive
same,odorant receptor agonist call,[6],inactive
CCCCOC=O,odorant receptor agonist call,[1],inactive
same,odorant receptor agonist call,[2],inactive
same,odorant receptor agonist call,[3],inactive
same,odorant receptor agonist call,[4],inactive
same,odorant receptor agonist call,[5],inactive
same,odorant receptor agonist call,[6],inactive
CCC(=O)O,odorant receptor agonist call,[1],inactive
same,odorant receptor agonist call,[2],inactive
same,odorant receptor agonist call,[3],inactive
same,odorant receptor agonist call,[4],inactive
same,odorant receptor agonist call,[5],inactive
same,odorant receptor agonist call,[6],inactive
CCc1nccnc1C,odorant receptor agonist call,[7],active
Cc1cnc(C)cn1,odorant receptor agonist call,[7],active
CCCCCCC(=O)[O-].[H+],odorant receptor agonist call,[1],inactive
same,odorant receptor agonist call,[2],inactive
same,odorant receptor agonist call,[6],inactive
CC(=O)c1cnccn1,odorant receptor agonist call,[7],active
CCc1nccnc1OC,odorant receptor agonist call,[7],active
CCCCOC(=O)C(C)OC(=O)CCC (stereo unspecified),odorant receptor agonist call,[2],inactive
same,odorant receptor agonist call,[6],inactive
Cc1cnccn1,odorant receptor agonist call,[7],active
CCC(C(=O)O)c1ccccc1 (stereo unspecified),odorant receptor agonist call,[1],inactive
same,odorant receptor agonist call,[2],inactive
same,odorant receptor agonist call,[6],inactive
CC(C)=CCCC(C)=CCO,odorant receptor agonist call,[1],inactive
same,odorant receptor agonist call,[2],inactive
same,odorant receptor agonist call,[3],inactive
same,odorant receptor agonist call,[4],inactive
same,odorant receptor agonist call,[5],inactive
same,odorant receptor agonist call,[6],inactive
CCCO,odorant receptor agonist call,[1],inactive
same,odorant receptor agonist call,[2],inactive
same,odorant receptor agonist call,[4],inactive
same,odorant receptor agonist call,[5],inactive
CCCCCCO,odorant receptor agonist call,[1],inactive
same,odorant receptor agonist call,[2],inactive
same,odorant receptor agonist call,[3],inactive
same,odorant receptor agonist call,[4],inactive
same,odorant receptor agonist call,[5],inactive
same,odorant receptor agonist call,[6],inactive
CCc1nccnc1C(C)=O,odorant receptor agonist call,[7],active
CC(=O)c1nccnc1C,odorant receptor agonist call,[7],active
CC1CCCCCCCCCCCCC(=O)C1 (stereo unspecified),odorant receptor agonist call,[8],inactive
same,odorant receptor agonist call,[9],inactive
CCCCCCCO,odorant receptor agonist call,[1],inactive
same,odorant receptor agonist call,[2],inactive
same,odorant receptor agonist call,[3],inactive
same,odorant receptor agonist call,[4],inactive
same,odorant receptor agonist call,[5],inactive
same,odorant receptor agonist call,[6],inactive
CCCC(C)=O,odorant receptor agonist call,[1],inactive
same,odorant receptor agonist call,[2],inactive
same,odorant receptor agonist call,[6],inactive
O=C(OCc1ccccc1)c1ccccc1O,odorant receptor agonist call,[1],inactive
same,odorant receptor agonist call,[2],inactive
same,odorant receptor agonist call,[4],inactive
same,odorant receptor agonist call,[5],inactive
CC1CCc2nccnc21 (stereo unspecified),odorant receptor agonist call,[7],active
CCCCCO,odorant receptor agonist call,[1],inactive
same,odorant receptor agonist call,[2],inactive
same,odorant receptor agonist call,[6],inactive
Cc1cncc(C)n1,odorant receptor agonist call,[7],active
